# What was measured:
# Type in all cases: functional
# [1] = tested on: HT-29; experiment: Cytotoxicity against human HT-29 cells assessed as cell growth at 10^-5 M after 48 hrs by SRB assay; settings: HT-29, 48 h, read-out: Activity
# Procedure, shortened: (§1)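 NCI-60 five-dose screen. Cells were grown in RPMI 1640 with 5% FBS and seeded at 5000–40,000 cells/well according to doubling time. They were pre-incubated 24 h at 37 °C in 5% CO₂, and time-zero (Tz) plates were TCA-fixed at drug addition. Five 10-fold dilutions of DMSO stock were applied for 48 h. Read-out was SRB staining, 515 nm absorbance, with percent growth calculated versus Tz and untreated control.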
# [2] = tested on: UACC-62; experiment: Cytotoxicity against human UACC62 cells assessed as cell growth at 10^-5 M after 48 hrs by SRB assay; settings: UACC-62, 48 h, read-out: Activity
# [3] = tested on: U-251; experiment: Growth inhibition of human U251 cells after 48 hrs by SRB assay; settings: U-251, 48 h
# Procedure, shortened: (§2)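 Adherent NCI-60 lines grown in RPMI 1640 with 5% FBS, seeded at 5000–40,000 cells/well, and preincubated 24 h at 37 °C, 5% CO2. Compound, stocked in DMSO, given either once at 10^-5 M or at five 10-fold dilutions for 48 h. Cells fixed with cold TCA (final 10%), stained with 0.4% SRB, and read at 515 nm. GI50 taken as 50% reduction in net protein increase versus time-zero and control plates.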
# [4] = tested on: M14; experiment: Growth inhibition of human M14 cells after 48 hrs by SRB assay; settings: M14, 48 h; procedure, shortened: as §2
# [5] = tested on: DU-145; experiment: Growth inhibition of human DU145 cells after 48 hrs by SRB assay; settings: DU-145, 48 h
# Procedure, shortened: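 Same 48 h NCI-60 five-dose SRB protocol. Adherent lines were fixed with cold TCA at 10% final; suspension lines such as CCRF-CEM were fixed with 16% final TCA. Stain was 0.4% SRB in 1% acetic acid for 10 min, solubilized in 10 mM Tris base and read at 515 nm. GI50 came from log concentration–growth curves, solving [(Ti−Tz)/(C−Tz)]×100 = 50.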
# [6] = tested on: MDA-MB-468; experiment: Cytotoxicity against human MDA-MB-468 cells assessed as cell growth at 10^-5 M after 48 hrs by SRB assay; settings: MDA-MB-468, 48 h, read-out: Activity
# [7] = tested on: HL-60; experiment: Cytotoxicity against human HL60 cells assessed as cell growth at 10^-7 M after 48 hrs by SRB assay; settings: HL-60, 48 h, read-out: Activity; procedure, shortened: as §1
# [8] = tested on: SF-295; experiment: Cytotoxicity against human SF295 cells assessed as cell growth at 10^-7 M after 48 hrs by SRB assay; settings: SF-295, 48 h, read-out: Activity
# [9] = tested on: NCI-H460; experiment: Cytotoxicity against human NCI-H460 cells assessed as cell growth at 10^-4 M after 48 hrs by SRB assay; settings: NCI-H460, 48 h, read-out: Activity
# [10] = tested on: COLO; experiment: Cytotoxicity against human COLO […] cells assessed as cell growth at 10^-4 M after 48 hrs by SRB assay; settings: read-out: Activity
# Procedure, shortened: (§3)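 NCI-60 screen: lines kept in RPMI 1640 with 5% FBS, seeded at 5000–40,000 cells/well by doubling time, preincubated 24 h at 37 °C in 5% CO2. Time-zero plates TCA-fixed at drug addition. DMSO stocks diluted in medium, 48 h exposure. Fixation in cold TCA (final 10% adherent, 16% suspension), 0.4% SRB stain, solubilised in 10 mM Tris base, A515. Percent growth computed against control and time-zero.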
# [11] = tested on: SNB-19; experiment: Cytotoxicity against human SNB19 cells assessed as cell growth at 10^-4 M after 48 hrs by SRB assay; settings: SNB-19, 48 h, read-out: Activity
# [12] = tested on: PC-3; experiment: Cytotoxicity against human PC3 cells assessed as cell growth at 10^-4 M after 48 hrs by SRB assay; settings: PC-3, 48 h, read-out: Activity
# [13] = tested on: IGROV-1; experiment: Cytotoxicity against human IGROV1 cells assessed as cell growth at 10^-7 M after 48 hrs by SRB assay; settings: IGROV-1, 48 h, read-out: Activity
# [14] = tested on: OVCAR-3; experiment: Cytotoxicity against human OVCAR3 cells assessed as cell growth at 10^-7 M after 48 hrs by SRB assay; settings: OVCAR-3, 48 h, read-out: Activity
# [15] = tested on: HL-60; experiment: Cytotoxicity against human HL60 cells assessed as cell growth at 10^-8 M after 48 hrs by SRB assay; settings: HL-60, 48 h, read-out: Activity; procedure, shortened: as §1
# [16] = tested on: HCT-15; experiment: Cytotoxicity against human HCT15 cells assessed as cell growth at 10^-8 M after 48 hrs by SRB assay; settings: HCT-15, 48 h, read-out: Activity; procedure, shortened: as §1
# [17] = tested on: SNB-75; experiment: Cytotoxicity against human SNB75 cells assessed as cell growth at 10^-8 M after 48 hrs by SRB assay; settings: SNB-75, 48 h, read-out: Activity
# [18] = tested on: UACC-62; experiment: Cytotoxicity against human UACC62 cells assessed as cell growth at 10^-8 M after 48 hrs by SRB assay; settings: UACC-62, 48 h, read-out: Activity
# [19] = tested on: HL-60; experiment: Cytotoxicity against human HL60 cells assessed as cell growth at 10^-6 M after 48 hrs by SRB assay; settings: HL-60, 48 h, read-out: Activity; procedure, shortened: as §1
# [20] = tested on: NCI-H322M; experiment: Cytotoxicity against human NCI-H322M cells assessed as cell growth at 10^-6 M after 48 hrs by SRB assay; settings: read-out: Activity
# [21] = tested on: TK-10; experiment: Cytotoxicity against human TK10 cells assessed as cell growth at 10^-6 M after 48 hrs by SRB assay; settings: TK-10, 48 h, read-out: Activity
# [22] = tested on: HL-60; experiment: Growth inhibition of human HL60 cells after 48 hrs by SRB assay; settings: HL-60, 48 h
# Procedure, shortened: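 Leukemia suspension lines grown in RPMI 1640 with 5% FBS, seeded at 5000–40,000 cells/well, and preincubated 24 h at 37 °C, 5% CO2. Compound, stocked in DMSO, given either once at 10^-5 M or at five 10-fold dilutions for 48 h. Settled cells fixed with 80% TCA (final 16%), stained with SRB, and read at 515 nm. GI50 calculated against time-zero and control growth.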
# [23] = tested on: NCI-H522; experiment: Growth inhibition of human NCI-H522 cells after 48 hrs by SRB assay; settings: NCI-H522, 48 h; for CC50: read-out: LC50 (the source's name); procedure, shortened: as §2
# [24] = tested on: SF-539; experiment: Growth inhibition of human SF539 cells after 48 hrs by SRB assay; settings: SF-539, 48 h; procedure, shortened: as §2
# [25] = tested on: DU-145; experiment: Cytotoxicity against human DU145 cells assessed as cell growth at 10^-6 M after 48 hrs by SRB assay; settings: DU-145, 48 h, read-out: Activity; procedure, shortened: as §3
# [26] = tested on: CCRF-CEM; experiment: Cytotoxicity against human CCRF-CEM cells assessed as cell growth at 10^-5 M after 48 hrs by SRB assay; settings: read-out: Activity; procedure, shortened: as §3
# [27] = tested on: SR; experiment: Cytotoxicity against human SR cells assessed as cell growth at 10^-5 M after 48 hrs by SRB assay; settings: read-out: Activity
SMILES,growth at 10 µM [1],growth at 10 µM [2],GI50 [3],LC50 [3],TGI [3],GI50 [4],LC50 (concentration killing 50% of cells) [4],TGI [4],GI50 [5],LC50 (lethal concentration 50) [5],TGI [5],growth at 10 µM [6],growth at 0.1 µM [7],growth at 0.1 µM [8],growth at 100 µM [9],growth at 100 µM [10],growth at 100 µM [11],growth at 100 µM [12],growth at 0.1 µM [13],growth at 0.1 µM [14],other results
COc1ccc(-c2nn3cc(-c4ccc(O)cc4O)nc3s2)cc1,9%,24%,1.7 µM,> 100 µM,4.48 µM,3.68 µM,> 100 µM,18.1 µM,4.37 µM,> 100 µM,> 100 µM,9%,92%,90%,2%,-27%,1%,1%,94%,98%,growth at 0.01 µM [15]: 96%; growth at 0.01 µM [16]: 96%; growth at 0.01 µM [17]: 69%; growth at 0.01 µM [18]: 98%; growth at 1 µM [19]: 74%; growth at 1 µM [20]: 77%; growth at 1 µM [21]: 101%; GI50 [22]: 3.86 µM; LC50 [22]: > 100 µM; TGI [22]: 37.4 µM; GI50 [23]: 1.88 µM; TGI [23]: 11.2 µM; CC50 [23]: > 100 µM; GI50 [24]: 1.83 µM; TGI [24]: 3.47 µM; growth at 1 µM [25]: 91%; growth at 10 µM [26]: 40%; growth at 10 µM [27]: 6%
COc1ccc(-c2nn3cc(-c4cccc(N)c4)nc3s2)cc1,27%,26%,7.65 µM,> 100 µM,52.1 µM,5.48 µM,90.1 µM,24.5 µM,6.79 µM,> 100 µM,31.7 µM,-2%,95%,87%,-31%,-56%,7%,-22%,93%,98%,growth at 0.01 µM [15]: 103%; growth at 0.01 µM [16]: 98%; growth at 0.01 µM [17]: 70%; growth at 0.01 µM [18]: 93%; growth at 1 µM [19]: 60%; growth at 1 µM [20]: 86%; growth at 1 µM [21]: 118%; GI50 [22]: 1.77 µM; LC50 [22]: > 100 µM; TGI [22]: 37.7 µM; GI50 [23]: 1.63 µM; TGI [23]: 14 µM; CC50 [23]: 51.1 µM; GI50 [24]: 2.51 µM; LC50 [24]: 48 µM; TGI [24]: 7.83 µM; growth at 1 µM [25]: 93%; growth at 10 µM [26]: 10%; growth at 10 µM [27]: 26%
